Shown are actives, neighbours in structure and some others; about 2.1% of the full set was active somewhere.
ARNT-TACC3 inh: ARNT/TACC3 interaction disruption; Q9Y6A5; AlphaScreen His-ARNT PAS-B/GST-TACC3 binding, luminescence; TACC3 fragment carries E629A point mutation; inhibition, % at 9.99 µM; 390,000 tested, 0.66% active; AID 623870;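 active means mean inhibition of replicates at least 50% and at least half of replicates each reaching 50%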;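 further: 0% = complete ARNT plus TACC3 wells and 100% = ARNT alone without TACC3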
miR122 inh: blocks miR-122 activity in Huh7 sensor cells; Huh7 miR-122 Renilla luciferase sensor, 48 h; neutral wells = 0, positive control = 100; activation (reporter increase), % at 12.5 µM; 340,000 tested, 0.3% active;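 active means mean replicate activation score at least 90 and every replicate individually at or above 90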;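 further: higher luciferase means less miR-122 activity so hits act as miR-122 inhibitors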
SR-BI DiI-HDL act: activators of SR-BI mediated HDL lipid uptake; AID 504775; activation, % at 12.5 µM; CHO ldlA[mSR-BI] cells, DiI-HDL uptake fluorescence, 3 h; 100 = double the neutral-control signal; 320,000 tested, 0.096% active;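 active means mean replicate activation of at least 60% and every replicate at or above 60%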;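 further: 0% = median plate neutral-control signal and 100% = twice that signal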
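Test system: SR-BI-overexpressing, LDLR-lacking CHO cells. Measured by: DiI fluorescence, bottom read. Medium: Ham's F12 with 0.5% BSA, HEPES 25 mM, pH 7.4. Timing: 3 h uptake period with compound, 37 °C.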
SR-BI DiI inh: mouse SR-BI HDL lipid transfer inhibition; AID 488896; Q61009; ldlA[mSR-BI] CHO cells, DiI-HDL uptake fluorescence, 3 h; inhibition, % at 12.5 µM; 320,000 tested, 0.96% active;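 active means mean replicate inhibition of at least 70% and a set share of replicates each scoring 70 or more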;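 further: 0% = median of neutral control wells and 100% = median of positive control wells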
Target sequence (Q61009 whole entry, looked up): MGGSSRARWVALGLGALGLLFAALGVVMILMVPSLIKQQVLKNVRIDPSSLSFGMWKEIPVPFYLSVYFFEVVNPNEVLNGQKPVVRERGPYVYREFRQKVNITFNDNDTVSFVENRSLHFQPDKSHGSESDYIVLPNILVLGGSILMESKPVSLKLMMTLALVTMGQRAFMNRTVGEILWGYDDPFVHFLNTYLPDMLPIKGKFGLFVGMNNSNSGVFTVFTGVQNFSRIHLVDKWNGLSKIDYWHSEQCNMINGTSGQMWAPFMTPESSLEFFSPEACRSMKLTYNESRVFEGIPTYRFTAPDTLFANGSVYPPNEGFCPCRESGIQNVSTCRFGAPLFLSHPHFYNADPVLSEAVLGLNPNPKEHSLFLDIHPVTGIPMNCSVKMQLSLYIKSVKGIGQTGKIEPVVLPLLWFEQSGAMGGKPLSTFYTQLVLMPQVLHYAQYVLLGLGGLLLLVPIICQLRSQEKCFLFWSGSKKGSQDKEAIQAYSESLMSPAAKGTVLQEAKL
CAL PDZ FP-1: human CAL PDZ-peptide interaction inhibition | Q9HD26 | 330,000 tested, 0.02% active | inhibition, % at 20 µM | purified CAL PDZ, TMR-peptide fluorescence polarization, 1 h;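 active means highest replicate inhibition of at least 40%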;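 further: plate controls were DMSO neutral control wells for no effect and unlabeled competitor peptide control wells for full effect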
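Read-out basis: mP drop reported as inhibition | Assay system: Tagged CAL PDZ protein CerCALP, purified | Benchmarks: Unlabelled peptide for full inhibition, DMSO wells as neutral | Schedule: 1 h incubation at room temperature before polarization reading | Buffer or medium: Sodium phosphate/NaCl buffer pH 7.4 with TCEP, IgG, Thesit | Doses: Single point, 20 µM | Measured by: Fluorescence polarization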
CAL PDZ FP-2: CAL PDZ (human) peptide binding inhibition | Q9HD26 | purified CAL PDZ, TMR-peptide fluorescence polarization, 1 h | inhibition, % at 24.9 µM | 300,000 tested, 0.92% active;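 active means mean inhibition of at least 30% with at least half of replicates also reaching 30%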;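 further: 0% = DMSO neutral control and 100% = excess unlabeled competitor peptide PRC23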
Active calls of the source: *; x = not tested or not shown; [ ] = another dose, or the depositor's remark.

SMILES	ARNT-TACC3 inh	miR122 inh	SR-BI DiI-HDL act	SR-BI DiI inh	CAL PDZ FP-1	CAL PDZ FP-2
CCOC(=O)c1ccc(NC(=O)CSc2ccc(-c3cccnc3)nn2)cc1	-4	-8	x	x	-3	2
Oc1ccc(CNc2ccccc2)c2cccnc12	48*	-8	-11	11	-3	-5
O=C(C[C@H]1C[C@H]2c3cc(NC(=O)NC4CCCC4)ccc3O[C@H]2[C@H](CO)O1)NCc1ccc(-c2ccccc2)cc1	-1	2[16.7 µM]	x	x	x	x
COc1ccc(Nc2cc(Cl)nc(N)n2)cc1	-3	-7	67*	-67	0	-2
O=C(Nc1nc2ccccc2s1)c1ccc(Cl)s1	-1	x	-33	33	-2	-2
COc1ccc(-c2cc(-c3cc(F)ccc3O)[nH]n2)cc1OC	1	0	-72	72*	-5	-5
COc1ccc(Cl)cc1S(=O)(=O)Nc1ccncc1	-9	3	8	-8	-1	2
O=C(Nc1ccc(Cl)c(S(=O)(=O)N2CCOCC2)c1)c1ccc2c(c1)OCCO2	12	7	-72	72*	-2	4
CC1(C)OC(c2ccccc2)=C/C(=C/C=N/NC(=O)c2ccncc2)O1	31	x	-90	90*	1	3
CCc1nc2ccc(C(=O)N3CCN(C(=O)c4ccco4)CC3)cn2c1N(C)C(=O)COc1ccccc1	x	97*	x	x	x	x
CCCCNC(=O)CC1S/C(=N/N=C/c2ccc(OC)cc2)NC1=O (stereo not drawn)	-11	x	10	-10	-1	1
COC(=O)c1ccc(/C=N/OCC(=O)NC2CCCCCCC2)cc1	-1	163*	-16	16	-1	x
CC(C)C(=O)N1CCN(c2ccccc2NC(=O)c2cccc3ccccc23)CC1	-2	45	-31	31	-5	47*
O=C(Nc1cccc(C(F)(F)F)c1)c1ccc(Cn2cc(Br)cn2)o1	-30	6	0	0	-1	76*
COc1ccc(C(=O)Nc2cccc3nc(C)ccc23)c(OC)c1	20	-3	-53	53	-3	5
COc1ccc(C(=O)Nc2ccc(N3CCCCC3)cc2)cc1Br	-2	x	-62	62	-1	0
CC(OC(=O)c1cc(S(=O)(=O)N2CCOCC2)ccc1Br)C(=O)N1CCOCC1 (stereo not drawn)	6	-14	11	-11	-1	43*
CC(O)CCC(=O)NNC(=S)Nc1ccccc1 (stereo not drawn)	-7	0	12	-12	-2	x
CCC(C)C(NC(=O)C1CCC(C)CC1)C(=O)Nc1ccc(OC)cc1OC (stereo not drawn)	3	39	-79	79*	x	-3
COc1ccc(C(=O)NCc2nnc(SCC(=O)Nc3ccccc3OC)o2)cc1	4	0	29	-29	-1	56*
C[C@@H]1CN([C@@H](C)CO)C(=O)c2cccc(NS(=O)(=O)c3ccccc3)c2O[C@H]1CN(C)Cc1ccc(C(F)(F)F)cc1	-1	36[16.7 µM]	x	x	x	x
COc1ccc(Cl)cc1NC(=O)C1COc2ccccc2O1 (stereo not drawn)	-12	x	-20	20	-1	x
COc1ccc(O)c(/C=N/Nc2nc(C)cc(-c3ccccc3)n2)c1	9	-9	-88	88*	0	-4
COc1cc(COCC(O)CN2CCOCC2)cc(OC)c1OC (stereo not drawn)	-25	-11	53	-53	0	56*
COc1ccc(OC)c(-n2c(=S)[nH]c3c(sc(=S)n3-c3ccccc3C)c2=O)c1	7	x	-1	1	-3	-5
SMILES	ARNT-TACC3 inh	miR122 inh	SR-BI DiI-HDL act	SR-BI DiI inh	CAL PDZ FP-1	CAL PDZ FP-2
O=C(C[C@@H]1CC[C@@H]2[C@H](COC[C@H](O)CN2Cc2cccc(C(F)(F)F)c2)O1)NCCc1ccccc1	-15	-8[16.7 µM]	x	x	x	x
O=C(NNC1=C(C(=O)C(F)(F)F)CCC1)c1ccc(Cl)cc1	37	x	-93	93*	-1	3
COc1cc(OC)cc(-c2oc(=O)c3cc(OC)c(OC)cc3c2C#CCCCO)c1	0	-7	-39	39	-1	-2
O=C(COC(=O)c1ccccn1)c1cccc(Br)c1	50*	-5	17	-17	-2	-2
O=C(CN1CCN(C/C=C/c2ccccc2)CC1)NC(=O)NC1CCCCC1	3	x	-28	28	x	72*
COc1ccc(S(=O)(=O)N[C@H]2C=C[C@@H](CC(=O)N3CCN(c4ccccc4)CC3)O[C@H]2CO)cc1	-3	x	x	x	x	x
C[C@H]1CN([C@@H](C)CO)C(=O)c2cc(NC(=O)NC3CCCCC3)ccc2O[C@H]1CN(C)C(=O)Nc1ccc(C(F)(F)F)cc1	-1	-3[16.7 µM]	-74	74*	0	-3
Cc1ccccc1NC(=O)c1sc2nc3c(c(-c4ccco4)c2c1N)CCCC3	x	8	-79	79*	4	-5
COc1cccc(/C=N/NC(=O)CNC(=O)c2ccco2)c1O	36*	-6	x	x	3	-4
O=C(CNc1ccccc1)N/N=C/c1c(O)ccc2ccccc12	x	x	-54	54	0	-4
CCNS(=O)(=O)c1ccc(NS(=O)(=O)c2cc(C)ccc2C)cc1	x	113*	-1	1	0	-4
CCCN1C[C@@H](C)[C@@H](OC)CN(C)C(=O)c2ccc(NC(=O)Nc3ccccc3F)cc2OC[C@H]1C	-3	x	x	x	x	x
O=C(Nc1nc2c(F)cccc2s1)C1CC1	-3	-7	6	-6	-1	-2
C[C@@H]1CN([C@H](C)CO)C(=O)Cc2cc(NC(=O)Nc3ccc(C(F)(F)F)cc3)ccc2O[C@@H]1CN(C)C(=O)Nc1cccc2ccccc12	-9	112*[16.7 µM]	x	x	x	x
O=C(O)c1ccccc1NS(=O)(=O)c1cccc(-n2sc3ccccc3c2=O)c1	-4	3	-45	45	0	34*
CCN(CC)S(=O)(=O)c1cccc(C(=O)N/N=C/c2c(C)nn(-c3ccccc3)c2Cl)c1	-9	x	-73	73*	0	0
COc1cc2c(C#CCCCO)c(-c3ccc(C#N)cc3)oc(=O)c2cc1OC	7	-10	-11	11	-2	-2
COc1ccc(S(=O)(=O)Nc2ccc3c(c2)C(=O)N([C@@H](C)CO)C[C@@H](C)[C@H](CN(C)S(=O)(=O)c2cccs2)OCCCC[C@@H](C)O3)cc1	8	-7[16.7 µM]	x	x	x	x
COc1cccc(/C=N/NC(=O)c2[nH]c(C)c(C(=O)N/N=C/c3cccc(OC)c3O)c2C)c1O	-15	-1	-125	125*	1	0
Cc1nn(Cc2ccccc2)c(Cl)c1C(=O)NCCc1ccccc1	14	2	-27	27	-1	-3
C/C(=N/Nc1ccc(C(=O)c2c(C)cc3ccccn23)cc1[N+](=O)[O-])c1ccc(O)cc1	3	7	-101	101*	-1	0
COc1ccc(-c2c(C)cc3oc(=O)cc(-c4ccccc4)c3c2C)cc1	-3	0	-62	62	0	-2

Compound activity (PubChem)
